Assay outcomes as filed in PubChem BioAssay.
PostGolgi yeast – phenotypic screen on post-Golgi transport, primary screen; post-Golgi transport phenotypic cell assay; inhibition, % at 10 µM; 98,000 tested, 0.9% active;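 note: yeast cells grown in 1536-well plates; yeast grown about 18 h at 30C before absorbance read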
Candida biofilm – clotrimazole potentiators killing Candida biofilms, primary screen, with clotrimazole, Alamar Blue; C. albicans biofilm + clotrimazole; inhibition, % at 6 µM; 85,000 tested, 0.14% active;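 active = inhibition above 20%; inactive = inhibition below 20%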;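 note: preformed 24 hr biofilms exposed to compound for 48 hr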
PostGolgi ctrl – growth inhibition of yeast control strain, primary screen, counter-screen for post-Golgi transport modulator project. efflux-deficient yeast background strain, growth absorbance A615, 16 h. inhibition, % at 10 µM. 98,000 tested, 5% active
tolC growth inh – growth inhibitors of E. coli tolC mutant, primary screen, strain BW25113 ΔtolC::kan, 384-well; OD615; growth inhibition, % at 10 µM (by protocol); 65,000 tested, 2.2% active;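 active = growth inhibition at or above a cutoff equal to the mean over every tested compound plus 3 SD, cut at about 60% in these data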;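 note: growth measured after 20 h incubation at 37 °C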
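System: E. coli ΔtolC::kan strain BW25113; Buffer or medium: LB broth supplemented with 50 µg/mL kanamycin; Compound: 10 µM final, single dose; Incubation: bacterial growth with compound for 20 h at 37 °C; Signal: A615 absorbance measurement; Evaluation: growth inhibition in percent.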
PTK2B oligo ant – antagonists of Pyk2 self-association, primary screen, Q293 cells, FERM NanoBiT luminescence, HTS. z-score (the deposit names both 25 µM and 10 µM). active compounds read low. AID 1347419, 2020. Protein-tyrosine kinase 2-beta (Homo sapiens), Q14289. 99,000 tested, 0.83% active;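 active = Z-score of -3 or lower, scaled per plate to the spread of control and sample wells; inactive = z-score above -3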;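 note: negative z-score means lost luminescence so less FERM oligomerization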
Target sequence (Q14289 whole entry, looked up): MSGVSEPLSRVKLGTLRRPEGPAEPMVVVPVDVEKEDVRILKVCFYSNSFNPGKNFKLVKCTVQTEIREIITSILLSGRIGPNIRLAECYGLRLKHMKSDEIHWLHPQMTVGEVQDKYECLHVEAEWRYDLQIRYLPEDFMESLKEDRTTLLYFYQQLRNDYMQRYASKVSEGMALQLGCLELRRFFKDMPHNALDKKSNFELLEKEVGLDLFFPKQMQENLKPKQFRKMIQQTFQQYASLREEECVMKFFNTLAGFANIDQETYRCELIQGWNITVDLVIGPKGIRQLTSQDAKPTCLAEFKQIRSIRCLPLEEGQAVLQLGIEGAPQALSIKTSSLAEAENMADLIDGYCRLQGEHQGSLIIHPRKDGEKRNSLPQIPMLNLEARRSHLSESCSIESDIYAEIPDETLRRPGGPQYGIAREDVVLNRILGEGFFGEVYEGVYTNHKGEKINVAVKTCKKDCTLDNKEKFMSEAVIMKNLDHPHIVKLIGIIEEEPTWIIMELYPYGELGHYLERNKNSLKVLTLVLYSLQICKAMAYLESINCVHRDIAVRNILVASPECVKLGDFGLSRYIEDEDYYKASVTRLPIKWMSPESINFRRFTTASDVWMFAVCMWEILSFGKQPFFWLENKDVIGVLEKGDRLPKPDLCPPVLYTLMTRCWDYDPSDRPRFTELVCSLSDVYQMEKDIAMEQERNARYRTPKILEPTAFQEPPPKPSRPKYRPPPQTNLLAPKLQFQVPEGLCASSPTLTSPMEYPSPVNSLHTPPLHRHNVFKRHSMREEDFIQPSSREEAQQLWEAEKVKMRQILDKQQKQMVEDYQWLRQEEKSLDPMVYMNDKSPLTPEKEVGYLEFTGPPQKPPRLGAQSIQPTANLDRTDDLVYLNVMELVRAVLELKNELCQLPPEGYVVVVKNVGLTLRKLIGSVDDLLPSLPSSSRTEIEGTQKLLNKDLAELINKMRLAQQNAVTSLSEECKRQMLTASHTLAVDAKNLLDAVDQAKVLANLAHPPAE
FAK inh – FAK kinase inhibitors, primary screen, biochemical; biochemical FAK kinase activity assay; inhibition, %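 (tested at 7 µM)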; 97,000 tested, 0.84% active; AID 727, 2007; in the data active = inhibition above about 19%
Large screens that a line does not name were inactive. Hits are enriched below; roughly 6.9% of the tested compounds scored in any of these assays. Cut-off read from the data, not from the text of the source, unless noted: active = inhibition above about 30%; inactive = the rest.

COc1ccc(C2C3=C(CCCC3=O)Nc3nc(-c4cc(OC)c(OC)c(OC)c4)nn32)cc1OC (stereo unspecified)	PostGolgi yeast 33
CC(=O)c1ccc2c(c1)Nc1ccccc1S2	none (no result: Candida biofilm, FAK inh)
O=C(CN1CCN(c2nc(-c3ccc(F)cc3)cs2)CC1)NCc1ccc2c(c1)OCO2	tolC growth inh 80
COc1cc(-n2c(C)nc3cc(C(=O)N4CCOCC4)ccc32)cc(OC)c1OC	none
O=C(OC1CCc2ccccc2C1=O)c1ccccc1O (stereo unspecified)	tolC growth inh 68
CCOC(=O)C1CCN(c2ncnc3c2oc2ccc(Cl)cc23)CC1	PostGolgi ctrl 33.3
CSc1nc(SCC(=O)NCc2ccco2)c2c3c(sc2n1)COC(C)(C)C3	none (no result: FAK inh)
Cc1ccccc1N(CC(=O)NC1CCCC1)C(=O)c1oc(C(C)(C)C)cc1C	none (no result: Candida biofilm, tolC growth inh)
O=C(Nc1ccc(Cl)c(Cl)c1)C1=Cc2ccccc2OC1	PostGolgi ctrl 42 (no result: tolC growth inh)
COc1ccccc1-c1nnc(SCC(=O)Nc2nc(-c3ccccc3)cs2)n1C	PTK2B oligo ant -3.2
CCN(CC)CCCN1C(=O)C(O)=C(C(=O)c2ccc(C)o2)C1c1ccc(C)o1 (stereo unspecified)	none (no result: PostGolgi yeast, PostGolgi ctrl, PTK2B oligo ant, FAK inh)
CC1(C)CC(=O)c2sc(NC(=O)C3CC3)nc2C1	PostGolgi ctrl 36 (no result: PTK2B oligo ant)
CC12CCC(C(=O)N(CSC(=S)N/N=C\c3ccccc3O)C1=O)C2(C)C (stereo unspecified)	none (no result: PostGolgi yeast, PostGolgi ctrl, tolC growth inh)
CCCn1c(CN2CCN(C(=O)c3ccco3)CC2)nc2c1c(=O)n(C)c(=O)n2C	PostGolgi ctrl 35 (no result: Candida biofilm, PTK2B oligo ant)
CC(NC(=O)c1ccc(CS(=O)(=O)Cc2ccccc2F)o1)c1ccc2c(c1)OCCO2 (stereo unspecified)	none
O=C(COc1cccc2ccccc12)N1c2ccccc2CCc2ccccc21	PostGolgi ctrl 32.3 (no result: Candida biofilm, tolC growth inh)
COc1ccccc1-n1cnnc1SCC(=O)Nc1cc(C(C)(C)C)nn1-c1ccccc1	none
COc1cc(C)nc(NCc2ccccc2)n1	none
CCOC(=O)N1CCC(NC(=O)C2CCCN(S(C)(=O)=O)C2)CC1 (stereo unspecified)	PostGolgi ctrl 36
COc1ccccc1N1CCN(C(=O)c2sc3nc(-c4ccc(F)cc4)cn3c2C)CC1	PostGolgi ctrl 45 (no result: PTK2B oligo ant, FAK inh)
Cc1ccc(C23CC4CC(CC(NC(=O)NC(C)(C)CO)(C4)C2)C3)cc1	PostGolgi ctrl 38 (no result: tolC growth inh)
Cc1ccnc(N2C(=O)c3cccc4c([N+](=O)[O-])ccc(c34)C2=O)c1	PostGolgi yeast 105, PostGolgi ctrl 53 (no result: Candida biofilm, tolC growth inh)
COc1ccc2c(c1)c(=O)oc1cc(OCC(=O)NC3CC3)ccc12	none
Cc1cccc(NCc2nc3ccccc3n2Cc2ccccc2)c1	PostGolgi yeast 54, PostGolgi ctrl 66 (no result: tolC growth inh)
COC(=O)c1ccc(OCCn2cnc3ccccc3c2=O)cc1	none (no result: FAK inh)
CCOc1cc2c3c(c1)C1(Nc4ccccc4S1)C(=O)N3C(C)(C)CC2C (stereo unspecified)	PostGolgi ctrl 37 (no result: tolC growth inh)
Cc1ccc(S(=O)(=O)Cc2ccc(C(=O)N3CCN(c4cc(C)ccc4C)CC3)o2)cc1	PostGolgi ctrl 37 (no result: Candida biofilm)
COC(=O)C1=C(C)NC(=O)/C1=C\c1ccc2c(c1)OCO2	none (no result: Candida biofilm, tolC growth inh)
Cc1ccccc1-n1c(SCc2c(C)noc2C)nnc1-c1cccnc1	none (no result: tolC growth inh)
CN(Cc1cccs1)C(=O)CCc1ccc(S(=O)(=O)N2CCOCC2)cc1	none
CC(c1nnnn1C(C)(C)C)N(Cc1cccnc1)Cc1ccccc1Cl (stereo unspecified)	PostGolgi ctrl 32 (no result: tolC growth inh)
CC(C)CCN1CC(C(=O)NCc2ccc(F)cc2)CC1=O (stereo unspecified)	none (no result: FAK inh)
COc1ccc(C2OC(=O)c3ccccc3S2)cc1 (stereo unspecified)	none
CC(C)(C)N(Cc1cc2ccccc2[nH]c1=O)C(=O)c1cccnc1	none
CCn1c(COc2cccc3ccccc23)nnc1SCC(=O)OC1CCCCC1	none (no result: tolC growth inh)
Cc1cccc(NC(=O)C2CCN(S(=O)(=O)c3cccc4nsnc34)CC2)n1	none
Clc1ccc(-n2nnnc2-c2cnc(-c3ccncc3)nc2-c2cccs2)cc1	none (no result: PostGolgi yeast, PostGolgi ctrl, tolC growth inh)
Cc1ccc(Nc2nc(C)c(CCC(C)C)c(=O)[nH]2)cc1	none (no result: Candida biofilm)
O=C(CNC(=O)c1ccccc1)NCC1COc2ccccc2O1 (stereo unspecified)	none (no result: tolC growth inh)
CCc1nc(NCc2ccc3c(c2)OCO3)c2oc3ccccc3c2n1	PostGolgi ctrl 55 (no result: tolC growth inh)
CCCC/C(O)=C1\C(=O)CC(C)(C)CC1=Nc1ccccc1OC	PostGolgi ctrl 31 (no result: tolC growth inh)
CCc1nc(N2CCC(C)CC2)c2oc3ccccc3c2n1	tolC growth inh 100
Cc1ccccc1Nc1cc(=O)oc2ccccc12	none (no result: Candida biofilm, tolC growth inh)
CCOc1ccc(NC(=O)CN2CCN(CC(=O)Nc3ccc(Cl)c(C(F)(F)F)c3)CC2)cc1	PostGolgi ctrl 35 (no result: tolC growth inh)
CCc1nc(N(CC)CC)c2oc3ccccc3c2n1	PostGolgi ctrl 36
Cc1occc1C(=O)NC(C)C1CCCO1 (stereo unspecified)	none (no result: Candida biofilm)
CS(=O)(=O)N1CCC(C(=O)N2CCC(Cc3ccccc3)CC2)CC1	none (no result: Candida biofilm)
CCCCCCCCS(=O)C1CCS(=O)(=O)C1 (stereo unspecified)	none (no result: tolC growth inh)
S=c1[nH]nc(CSc2nc3ccccc3s2)n1Cc1ccccc1	PostGolgi ctrl 34 (no result: tolC growth inh)
CN(C)c1ccc(/C=C2\C(=O)N(c3ccc([N+](=O)[O-])cc3)N=C2N2CCOCC2)cc1	FAK inh 20 (no result: PostGolgi yeast, PostGolgi ctrl, tolC growth inh, PTK2B oligo ant)
Fc1cccc(-c2cc3nc(-c4ccccc4)cc(N4CCC5(CC4)OCCO5)n3n2)c1	none (no result: PostGolgi yeast, PostGolgi ctrl, tolC growth inh)
Cc1cc(S(=O)(=O)N2CCN(c3ccccc3C)CC2)ccc1F	PostGolgi ctrl 30, tolC growth inh 64, PTK2B oligo ant -3.6
COc1ccc(-c2cc(C(=O)N3CC4(C)CC3CC(C)(C)C4)no2)cc1 (stereo unspecified)	PostGolgi ctrl 34, tolC growth inh 65
O=c1c2c(nc3n1CCCCC3)-c1ccccc1CC21CCCCC1	none (no result: PostGolgi yeast, PostGolgi ctrl, tolC growth inh)
COc1ccc(-c2nc3n(n2)C(c2ccccc2)C2=C(CCCC2=O)N3)cc1OC (stereo unspecified)	none
CC1CCN(C(=O)Nc2cccc(NC(=O)N3CCC(C)CC3)c2)CC1	PostGolgi ctrl 30
O=C(OCCN1C(=O)c2ccccc2C1=O)c1cccc(OC(F)F)c1	PostGolgi ctrl 36.0
CCCn1c(SCC(=O)N2c3ccccc3Sc3ccccc32)nc2c1c(=O)n(C)c(=O)n2C	PostGolgi ctrl 32.1
Cc1ccc(-c2ccc(/C=N/n3cnnc3)o2)cc1Cl	PostGolgi yeast 80.2, PostGolgi ctrl 59.5
Cc1cc(S(=O)(=O)Nc2ccc(C(=O)N3CCN(C(=O)c4ccco4)CC3)cc2)ccc1F	none (no result: Candida biofilm, tolC growth inh)
CCOC(=O)C1=C(C)NC2=C(C(=O)CCC2)C1c1cccnc1 (stereo unspecified)	none
COc1ccc(N(CC(=O)Nc2ccc3c(c2)OCO3)S(=O)(=O)c2ccccc2)c(OC)c1	PTK2B oligo ant -3.2
Oc1c(C=Nc2cccnc2)sc2ccccc12	PostGolgi ctrl 31
COc1cccc(C2C3=C(N=C4SCC(=O)N42)c2ccccc2CC3)c1OC (stereo unspecified)	PostGolgi ctrl 40 (no result: Candida biofilm)
O=C(CSc1nnc(-c2ccccn2)n1Cc1ccco1)c1ccccc1	PostGolgi ctrl 31
Cc1cc(/C=N/n2cnnc2)c(C)n1-c1ccc(C(=O)O)cc1	none
COC(=O)CSc1nc2cc(C)ccc2cc1C#N	none
CCCC(C)C(=O)Nc1ccccc1C(=O)OCC (stereo unspecified)	none (no result: tolC growth inh)
CCn1c(=O)c2c(n3cnnc13)-c1ccccc1CC21CCCCC1	PostGolgi ctrl 56
